The source made the active and inactive calls. No cut-off for these calls is given here.
Experiments:
MCF7 [1] = assay: Down regulation of p-ACDase expression in human MCF7 cells at 10 uM after 24 hrs in presence of cyclohexamide by Western blot analysis; type: functional, cell-based
Outline: (§1)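 MCF7 cells pretreated 1h with vehicle or 40 μM cycloheximide, then given vehicle or 10 μM LCL521 alone or combined for 1, 8 and 24h. P- and α-ACDase detected by western blot against actin.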

[2] = target: T1, Sphingolipid delta(4)-desaturase DES1 (Homo sapiens) (UniProt O15121); assay: Inhibition of dihydroceramide desaturase in human MCF7 cells assessed as decrease in remaining activity at 5 to 10 uM after 24 hrs; type: cell-based
T1 sequence (whole entry): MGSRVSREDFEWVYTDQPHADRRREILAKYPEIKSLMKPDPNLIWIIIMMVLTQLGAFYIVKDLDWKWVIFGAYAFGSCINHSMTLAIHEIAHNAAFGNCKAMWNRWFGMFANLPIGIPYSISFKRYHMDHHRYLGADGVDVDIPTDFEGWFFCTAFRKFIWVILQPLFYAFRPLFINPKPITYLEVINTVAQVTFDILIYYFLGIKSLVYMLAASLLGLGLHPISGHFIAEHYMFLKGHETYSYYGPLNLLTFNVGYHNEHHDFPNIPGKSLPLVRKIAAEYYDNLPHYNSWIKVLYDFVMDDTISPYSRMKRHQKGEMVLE
Outline: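 Intact MCF7 cells (3×10^6 seeded in 150 mm dishes overnight) treated with vehicle or LCL521 for 24h. Cells were then pelleted and dihydroceramide desaturase activity assayed by a prior method. Means ± st dev of triplicates versus 0 μM.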

MCF7 [3] = assay: Down regulation of alpha-ACDase expression in human MCF7 cells at 10 uM after 8 hrs by Western blot analysis; type: functional, cell-based
Outline: (§2)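 MCF7 cells seeded overnight (1×10^6 per 100 mm dish) were exposed to vehicle or 10 μM LCL521 for 1, 2, 5, 8, 15 and 24h, or to 0.1–10 μM for 1h. α- and precursor (P-)ACDase detected by western blot; actin monitored loading and transfer.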

[4] = target: T2, Acid ceramidase (Homo sapiens) (UniProt Q13510); assay: Inhibition of ACDase in human MCF7 cells assessed as upregulation of dihydroceramide species at 10 uM after 8 to 24 hrs by LC-MS/MS analysis; type: cell-based
T2 sequence (whole entry): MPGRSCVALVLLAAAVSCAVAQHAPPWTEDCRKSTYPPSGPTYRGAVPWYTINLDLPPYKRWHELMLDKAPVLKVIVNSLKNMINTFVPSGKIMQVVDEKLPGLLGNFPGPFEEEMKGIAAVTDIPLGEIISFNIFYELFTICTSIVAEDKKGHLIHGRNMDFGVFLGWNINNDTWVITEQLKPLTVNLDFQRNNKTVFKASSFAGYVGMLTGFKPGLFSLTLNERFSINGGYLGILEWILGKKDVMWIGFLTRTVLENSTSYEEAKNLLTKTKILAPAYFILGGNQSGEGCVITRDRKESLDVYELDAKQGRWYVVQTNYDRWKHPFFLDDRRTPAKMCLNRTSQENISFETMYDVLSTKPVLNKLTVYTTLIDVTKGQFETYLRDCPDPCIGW
Outline: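 Over 8 and 24h, MCF7 cells received vehicle or 10 μM LCL521. Cn-dhCer species and dhSph quantified by LC-MS/MS in extracted lipids, normalized to lipid phosphate; means ± st dev of 4 replicates.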

MCF7 [5] = assay: Down regulation of alpha-ACDase protein expression in human MCF7 cells at >2.5 uM after 1 hr by Western blot analysis; type: functional, cell-based; outline: as §2
[6] = target: T2, Acid ceramidase (Homo sapiens); assay: Inhibition of ACDase in human MCF7 cells assessed as upregulation of C16-ceramide species at 10 uM after 1 hr by LC-MS/MS analysis; type: cell-based
Outline: (§3)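 MCF7 cells treated 1h with vehicle or 10 μM LCL521. Chain-length ceramide species and Sph in pellet lipid extracts quantified by LC-MS/MS per nmol lipid phosphate; means ± st dev of 6 replicates, t-test against control.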

MCF7 [7] = assay: Down regulation of alpha-ACDase expression in human MCF7 cells at 10 uM after 24 hrs in presence of cyclohexamide by Western blot analysis; type: functional, cell-based; outline: as §1
MCF7 [8] = assay: Down regulation of alpha-ACDase protein expression in human MCF7 cells at 10 uM after 1 hr by Western blot analysis; type: functional, cell-based; outline: as §2
[9] = target: T2, Acid ceramidase (Homo sapiens); assay: Inhibition of ACDase in human MCF7 cells assessed as down regulation of sphingosine 1-phosphate at 1 uM after 10 hrs by LC-MS/MS analysis; type: cell-based
Outline: (§4)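 MCF7 cells received vehicle or 1 μM LCL521 for 10h. Lipids were extracted from cell pellets, and Cer, Sph and S1P were quantified by LC-MS/MS as pmol/nmol lipid phosphate, expressed as % control; means ± st dev of 5 replicates.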

[10] = target: T2, Acid ceramidase (Homo sapiens); assay: Inhibition of ACDase in human MCF7 cells assessed as down regulation of sphingosine 1-phosphate at 10 uM after 24 hrs by LC-MS/MS analysis; type: cell-based
Outline: (§5)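 Exposure of MCF7 cells to vehicle or 10 μM LCL521 for 0.25–24h. Cer, Sph and S1P measured by LC-MS/MS in pellet lipid extracts, normalized to lipid phosphate, given as % control; means ± st dev of 4 replicates.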

[11] = target: T2, Acid ceramidase (Homo sapiens); assay: Inhibition of ACDase in human MCF7 cells assessed as upregulation of dihydroceramide species at 10 uM treated for 24 hrs after 1 hr treatment with myriocin by LC-MS/MS analysis; type: cell-based
Outline: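 MCF7 cells pretreated 1h with 100nM myriocin, then combined with vehicle or 10 μM LCL521 for 24h. Cn-dhCer quantified by LC-MS/MS per nmol lipid phosphate; triplicates.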

[12] = target: T2, Acid ceramidase (Homo sapiens); assay: Inhibition of ACDase in human MCF7 cells assessed as down regulation of sphingosine at 10 uM after 24 hrs by LC-MS/MS analysis; type: cell-based; outline: as §5
[13] = target: T2, Acid ceramidase (Homo sapiens); assay: Inhibition of ACDase in human MCF7 cells assessed as down regulation of sphingosine at 10 uM after 2 hrs by LC-MS/MS analysis; type: cell-based; outline: as §5
MCF7 [14] = assay: Down regulation of p-ACDase expression in human MCF7 cells assessed as p-ACDase expression at 10 uM measured at 24 hrs by Western blot analysis; type: functional; outline: as §2
[15] = target: T2, Acid ceramidase (Homo sapiens); assay: Inhibition of ACDase in human MCF7 cells assessed as upregulation of C14-ceramide species at 10 uM after 1 hr by LC-MS/MS analysis; type: cell-based; outline: as §3
MCF7 [16] = assay: Down regulation of p-ACDase expression in human MCF7 cells at 10 uM after 8 hrs by Western blot analysis; type: functional, cell-based; outline: as §2
MCF7 [17] = assay: Down regulation of alpha-ACDase protein expression in human MCF7 cells up to 1 uM after 1 hr by Western blot analysis; type: functional, cell-based
Outline: (§6)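 MCF7 cells (RPMI 1640, 10% FBS, 37°C, 5% CO2; 1×10^6 seeded in 100 mm dishes overnight) exposed to vehicle or LCL521, 0.1–10 μM for 1h, or 1 μM for 0.25–10h. α-ACDase detected by western blot, with actin as the loading/transfer control.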

[18] = target: T2, Acid ceramidase (Homo sapiens); assay: Inhibition of ACDase in human MCF7 cells assessed as down regulation of dihydrosphingosine at 10 uM after 1 hr by LC-MS/MS analysis; type: cell-based
MCF7 [19] = assay: Down regulation of alpha-ACDase protein expression in human MCF7 cells at 1 uM after 1 hr by Western blot analysis; type: functional, cell-based; outline: as §6
[20] = target: T2, Acid ceramidase (Homo sapiens); assay: Inhibition of ACDase in human MCF7 cells assessed as upregulation of ceramide at 10 uM after 8 to 24 hrs by LC-MS/MS analysis; type: cell-based; outline: as §5
[21] = target: T2, Acid ceramidase (Homo sapiens); assay: Inhibition of ACDase in human MCF7 cells assessed as upregulation of dihydroceramide at 10 uM after 1 hr by LC-MS/MS analysis; type: cell-based
[22] = target: T2, Acid ceramidase (Homo sapiens); assay: Inhibition of ACDase in human MCF7 cells assessed as upregulation of ceramide at 10 uM after 2 hrs by LC-MS/MS analysis; type: cell-based; outline: as §5
UMSCC14A = assay: Down regulation of ACDase protein expression in human UMSCC14A cells at 5 to 10 uM after 5 hrs by Western blot analysis; type: functional, cell-based
Outline: (§7)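 Cell lines SCC14A (mouth squamous carcinoma) and PPC-1 (prostate cancer) given a single treatment of LCL521; ACDase protein detected by western blot.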

MCF7 [23] = assay: Down regulation of alpha-ACDase expression in human MCF7 cells at 1 uM after 10 hrs by Western blot analysis; type: functional, cell-based
[24] = target: T2, Acid ceramidase (Homo sapiens); assay: Inhibition of ACDase in human MCF7 cells assessed as down regulation of sphingosine at 10 uM after 1 to 24 hrs by LC-MS/MS analysis; type: cell-based; outline: as §5
[25] = target: T2, Acid ceramidase (Homo sapiens); assay: Inhibition of ACDase in human MCF7 cells assessed as upregulation of dhC16-Cer species at 10 uM after 1 hr by LC-MS/MS analysis; type: cell-based
MCF7 [26] = assay: Down regulation of alpha-ACDase expression in human MCF7 cells at 10 uM after 2 to 24 hrs by Western blot analysis; type: functional, cell-based; outline: as §2
[27] = target: T2, Acid ceramidase (Homo sapiens); assay: Inhibition of ACDase in human MCF7 cells assessed as down regulation of sphingosine at 1 uM after 10 hrs by LC-MS/MS analysis; type: cell-based; outline: as §4
PPC-1 = assay: Down regulation of ACDase protein expression in human PPC1 cells at 5 to 10 uM after 5 hrs by Western blot analysis; type: functional, cell-based; outline: as §7
MCF7 [28] = assay: Down regulation of alpha-ACDase protein expression in human MCF7 cells at 10 uM treated for 5 hrs after pretreatment with 4 uM CA-074me for 30 mins by Western blot analysis; type: functional, cell-based
Outline: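 MCF7 cells pretreated with a cathepsin B inhibitor, then exposed to 10 μM LCL521. α-ACDase protein assessed by western blot.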

inhibition [2]: Active | inhibition [4]: Active | inhibition [6]: Active | inhibition [9]: inactive | inhibition [10]: Active | inhibition [11]: inactive | inhibition [12]: inactive | inhibition [13]: Active | inhibition [15]: Active | inhibition [18]: Active | inhibition [20]: Active | inhibition [21]: Active | inhibition [22]: Active | inhibition [24]: Active | inhibition [25]: Active | inhibition [27]: inactive
SMILES: CCCCCCCCCCCCCC(=O)N[C@H](COC(=O)CN(C)C)[C@H](OC(=O)CN(C)C)c1ccc([N+](=O)[O-])cc1.Cl.Cl
Activity (MCF7 [1]): Active | Activity (MCF7 [3]): Active | Activity (MCF7 [5]): Dose-dependent effect | Activity (MCF7 [7]): Active | Activity (MCF7 [8]): Active | Activity (MCF7 [14]): >70% | Activity (MCF7 [16]): Active | Activity (MCF7 [17]): inactive | Activity (MCF7 [19]): inactive | Activity (UMSCC14A): Active | inhibition (MCF7 [23]): inactive | Activity (MCF7 [26]): Active | Activity (PPC-1): Active | Activity (MCF7 [28]): inactive

From ChEMBL document CHEMBL4308872, “Dose dependent actions of LCL521 on acid ceramidase and key sphingolipid metabolites” (2018)
